Published values of several laboratories.
Compare with care: the assays were run in different laboratories.
Target: Transient receptor potential cation channel subfamily M member 6 (TRPM6, Homo sapiens, UniProt Q9BX84)

FC(F)(F)Oc1cccc(-c2cnc3ccc(-c4ccncc4)nn23)c1 — remaining binding (binding, competition with immobilised ligand; 5 µM): 84%
COc1ccnn2ncc(-c3ccnc(N(C)C)n3)c12 — remaining binding (binding; 1 µM): 82%
c1cncc(-c2cccc(Nc3nccc(NC4CCCCC4)n3)c2)c1 — remaining binding (binding, competition with immobilised ligand; 10 µM): 97%
N[C@@H]1CCN(c2nccc(-c3cnn4ncccc34)n2)C1 — remaining binding (binding; 1 µM): 100%
COc1ccc2c(c1)O[C@@H](c1ccc(OC)c(OC)c1)C[C@H]2NC(=O)C1(c2ccc3c(c2)OC(F)(F)O3)CC1 — remaining binding (cell-free assay, competition with immobilised ligand; 1 µM): 82%
O=C(NCCCN1CCOCC1)c1ccc(Nc2ncc(Cl)c(-c3ccc(Cl)s3)n2)cc1 — remaining binding (binding, competition with immobilised ligand; 1 µM): 100%
CN(C)c1nccc(-c2cnn3ncccc23)n1 — remaining binding (binding; 1 µM): 100%
C[C@H](c1ccc(F)cc1)N(Cc1cccc(C(=O)O)c1)C(=O)c1cnc2ccccc2c1 — remaining binding (cell-free assay, competition with immobilised ligand; 1 µM): 100%
C[C@@H]1CCN(c2nccc(-c3cnn4ncccc34)n2)C1 — remaining binding (binding; 1 µM): 91%
O=C(NCC1CCOCC1)c1n[nH]cc1NC(=O)c1c(F)cccc1F — remaining binding (binding, competition with immobilised ligand; 1 µM): 85%
COc1cnc(Nc2cccc(S(N)(=O)=O)c2)nc1N1CCN(c2ccccc2)C(=O)C1 — remaining binding (binding, competition with immobilised ligand; 1 µM): 93%
O=C(c1ccc(Nc2ncc(Cl)c(-c3cc4ccccc4s3)n2)cc1)N1CCC(N2CCCC2)CC1 — remaining binding (binding, competition with immobilised ligand; 1 µM): 100%
O=C(O)[C@H]1[C@H](Cn2nnc3ccccc3c2=O)CC[C@@H]1C(=O)c1ccc(OCCC2CCOCC2)cc1 — remaining binding (cell-free assay, competition with immobilised ligand; 1 µM): 100%
O=C(c1ccc(Nc2ncc(Cl)c(-c3ccc(Cl)s3)n2)cc1)N1CCC(N2CCCC2)CC1 — remaining binding (binding, competition with immobilised ligand; 1 µM): 100%
Nc1ncc2c(n1)-c1c([nH]c3ccc(C#CC4CC4)cc13)CCCC2 — remaining binding (binding, competition with immobilised ligand; 1 µM): 75%
O=C(NS(=O)(=O)c1ccc(NCC2CCOCC2)c([N+](=O)[O-])c1)c1ccc(N2CCN(Cc3ccc(C(F)(F)F)cc3-c3ccc(Cl)cc3)CC2)cc1Oc1cnc2[nH]ccc2c1 — remaining binding (cell-free assay, competition with immobilised ligand; 1 µM): 89%
CCN1CCN(Cc2ccc(C(=O)Nc3ccc(C)c(Oc4ccc5c(c4)CC(=O)N5)c3)cc2C(F)(F)F)CC1 — remaining binding (binding, competition with immobilised ligand; 1 µM): 100%
CN(c1nccc(-c2cnn3ncccc23)n1)C1CC1 — remaining binding (binding; 1 µM): 100%
CCCCN(CCCC)C(=O)CN1C[C@H](c2cc(OC)c3c(c2)OCO3)[C@@H](C(=O)O)[C@@H]1CC(C)(C)CCC — remaining binding (cell-free assay, competition with immobilised ligand; 1 µM): 91.6%
F[C@@H]1CCN(c2nccc(-c3cnn4ncccc34)n2)C1 — remaining binding (binding; 1 µM): 100%
CNCc1ccccc1-c1csc([C@@H](C)Nc2nc(C)nc3cc(OC)c(OC)cc23)c1 — remaining binding (cell-free assay, competition with immobilised ligand; 1 µM): 91%
